Measurements from ChEMBL document CHEMBL3272325, “Structure-activity relationships of dimeric Catharanthus alkaloids. 1. Deacetylvinblastine amide (vindesine) sulfate” (J Med Chem, 1978).

Tests used:
[1] = Acute toxicity in ip dosed mouse; format: organism-based; details: in vivo
[2] = Antitumor activity against mouse Ridgeway osteogenic sarcoma cells allografted in mouse at 0.5 to 0.8 mg/kg/day, ip; format: functional; details: route intraperitoneal
How it was run: (§1)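 Sulfate salts given ip on days 1-9 against ROS and GLS in mice; tumor growth scored as percent inhibition versus controls (+++ = 75-100%, ++ = 50-75%, ± = under 25%).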

[3] = Antitumor activity against mouse Gardner lymphosarcoma cell allografted in mouse at 0.5 to 0.8 mg/kg/day, ip; format: functional; details: route intraperitoneal; how it was run: as §1
P388 [4] = test: Antitumor activity against mouse P388 cells allografted in mouse assessed as increase in life span at 0.18 mg/kg/day, ip administered from day 1 to day 9 relative to untreated control; format: functional; details: route intraperitoneal
How it was run: (§2)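 P388 ascites implanted ip in mice, 10 animals per group. Sulfate salts given ip either daily on days 1-9 or as a single dose on day 1. Median life span was calculated using all deaths and survivors. Percent increase in life span was taken over untreated controls. The highest nontoxic dose was noted.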

P388 [5] = test: Antitumor activity against mouse P388 cells allografted in mouse assessed as increase in life span at 9 mg/kg/day, ip after 1 day; format: functional; details: 24 h, route intraperitoneal; how it was run: as §2
P388 [6] = test: Antitumor activity against mouse P388 cells allografted in mouse assessed as increase in life span at 6 mg/kg/day, ip after 1 day; format: functional; details: 24 h, route intraperitoneal; how it was run: as §2
P388 [7] = test: Antitumor activity against mouse P388 cells allografted in mouse assessed as increase in life span at 4 mg/kg/day, ip after 1 day; format: functional; details: 24 h, route intraperitoneal; how it was run: as §2
P388 [8] = test: Antitumor activity against mouse P388 cells allografted in mouse assessed as increase in life span at 1.8 mg/kg/day, ip after 1 day; format: functional; details: 24 h, route intraperitoneal; how it was run: as §2
P388 [9] = test: Antitumor activity against mouse P388 cells allografted in mouse assessed as increase in life span at 1.7 mg/kg/day, ip after 1 day; format: functional; details: 24 h, route intraperitoneal; how it was run: as §2
[10] = Toxicity in ip dosed mouse allografted with mouse p388 cells administered from day 1 to day 9; format: organism-based; details: in vivo, read-out: MNTD; how it was run: as §2
[11] = Toxicity in ip dosed mouse allografted with mouse p388 cells after 1 day; format: organism-based; details: in vivo, read-out: MNTD; how it was run: as §2
[12] = Antitumor activity against mouse Ridgeway osteogenic sarcoma cells allografted in mouse at 0.3 to 0.4 mg/kg/day, ip; format: functional; details: route intraperitoneal
How it was run: (§3)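 Ridgeway osteogenic sarcoma and Gardner lymphosarcoma in mice, with sulfate salts given ip daily on days 1-9. Tumor growth inhibition versus controls scored in bands: +++ = 75-100%, ++ = 50-75%, ± = under 25%.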

[13] = Antitumor activity against mouse Gardner lymphosarcoma cell allografted in mouse at 0.3 to 0.4 mg/kg/day, ip; format: functional; details: route intraperitoneal; how it was run: as §3
[14] = Antitumor activity against mouse P1534(J) cells allografted in mouse assessed as tumor growth inhibition at 0.2 mg/kg/day, ip administered from day 1 to day 9 relative to unreated control; format: functional; details: P1534J, route intraperitoneal, read-out: TGI
How it was run: (§4)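 P1534(J) leukemia implanted subcutaneously in mice. Sulfate salts given ip daily on days 1-9. Read-out was percent inhibition of tumor growth relative to untreated controls. The highest nontoxic dose was recorded.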

[15] = Antitumor activity against mouse P1534(J) cells allografted in mouse assessed as tumor growth inhibition at 0.1 mg/kg/day, ip administered from day 1 to day 9 relative to unreated control; format: functional; details: P1534J, route intraperitoneal, read-out: TGI; how it was run: as §4
[16] = Toxicity in ip dosed mouse allografted with mouse P1534(J) cells administered from day 1 to day 9; format: organism-based; details: in vivo, read-out: MNTD; how it was run: as §4
P388 [17] = test: Antitumor activity against mouse P388 cells allografted in mouse assessed as increase in life span at 0.6 mg/kg/day, ip administered from day 1 to day 9 relative to untreated control; format: functional; details: route intraperitoneal; how it was run: as §2
P388 [18] = test: Antitumor activity against mouse P388 cells allografted in mouse assessed as increase in life span at 0.4 mg/kg/day, ip administered from day 1 to day 9 relative to untreated control; format: functional; details: route intraperitoneal; how it was run: as §2
P388 [19] = test: Antitumor activity against mouse P388 cells allografted in mouse assessed as increase in life span at 0.27 mg/kg/day, ip administered from day 1 to day 9 relative to untreated control; format: functional; details: route intraperitoneal; how it was run: as §2
B16 [20] = test: Antitumor activity against mouse B16 cells allografted in C57Bl/6 mouse assessed as mean survival time at 0.9 mg/kg/day, ip administered on day 1, 5 and 9 (reference value: 24.6 days); format: functional; details: route intraperitoneal
B16 [21] = test: Antitumor activity against mouse B16 cells allografted in C57Bl/6 mouse assessed as mean survival time at 1.2 mg/kg/day, ip administered on day 1, 5 and 9 (reference value: 24.6 days); format: functional; details: route intraperitoneal
B16 [22] = test: Antitumor activity against mouse B16 cells allografted in C57Bl/6 mouse assessed as mean survival time at 0.6 mg/kg/day, ip administered on day 1, 5 and 9 (reference value: 24.6 days); format: functional; details: route intraperitoneal
B16 [23] = test: Antitumor activity against mouse B16 cells allografted in C57Bl/6 mouse assessed as mean survival time at 0.3 mg/kg/day, ip administered on day 1, 5 and 9 (reference value: 24.6 days); format: functional; details: route intraperitoneal
B16 [24] = test: Antitumor activity against mouse B16 cells allografted in C57Bl/6 mouse assessed as mean survival time at 0.15 mg/kg/day, ip administered on day 1, 5 and 9 (reference value: 24.6 days); format: functional; details: route intraperitoneal
B16 [25] = test: Antitumor activity against mouse B16 cells allografted in C57Bl/6 mouse assessed as increase in life span at 0.9 mg/kg/day, ip administered on day 1, 5 and 9 measured for 61 days relative to control; format: functional; details: route intraperitoneal
How it was run: (§5)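 C57BL/6 mice implanted ip with 0.5 mL of B16 melanoma brei. Alkaloid sulfate salts given ip on days 1, 5, 9 or on days 5, 9, 13. Percent increase in life span measured against controls; experiment ended at 61 days.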

B16 [26] = test: Antitumor activity against mouse B16 cells allografted in C57Bl/6 mouse assessed as increase in life span at 1.2 mg/kg/day, ip administered on day 1, 5 and 9 measured for 61 days relative to control; format: functional; details: route intraperitoneal
B16 [27] = test: Antitumor activity against mouse B16 cells allografted in C57Bl/6 mouse assessed as increase in life span at 0.6 mg/kg/day, ip administered on day 1, 5 and 9 measured for 61 days relative to control; format: functional; details: route intraperitoneal; how it was run: as §5
B16 [28] = test: Antitumor activity against mouse B16 cells allografted in C57Bl/6 mouse assessed as increase in life span at 0.3 mg/kg/day, ip administered on day 1, 5 and 9 measured for 61 days relative to control; format: functional; details: route intraperitoneal; how it was run: as §5
B16 [29] = test: Antitumor activity against mouse B16 cells allografted in C57Bl/6 mouse assessed as increase in life span at 0.15 mg/kg/day, ip administered on day 1, 5 and 9 measured for 61 days relative to control; format: functional; details: route intraperitoneal; how it was run: as §5
B16 [30] = test: Antitumor activity against mouse B16 cells allografted in C57Bl/6 mouse assessed as mean survival time at 1.2 mg/kg/day, ip administered on day 5, […] (reference value: 21.5 days); format: functional; details: route intraperitoneal
B16 [31] = test: Antitumor activity against mouse B16 cells allografted in C57Bl/6 mouse assessed as mean survival time at 0.6 mg/kg/day, ip administered on day 5, […] (reference value: 21.5 days); format: functional; details: route intraperitoneal
B16 [32] = test: Antitumor activity against mouse B16 cells allografted in C57Bl/6 mouse assessed as mean survival time at 0.3 mg/kg/day, ip administered on day 5, […] (reference value: 21.5 days); format: functional; details: route intraperitoneal
B16 [33] = test: Antitumor activity against mouse B16 cells allografted in C57Bl/6 mouse assessed as mean survival time at 0.15 mg/kg/day, ip administered on day 5, […] (reference value: 21.5 days); format: functional; details: route intraperitoneal
B16 [34] = test: Antitumor activity against mouse B16 cells allografted in C57Bl/6 mouse assessed as increase in life span at 0.9 mg/kg/day, ip administered on day 5, 9 and 13 measured for 61 days relative to control; format: functional; details: route intraperitoneal; how it was run: as §5
B16 [35] = test: Antitumor activity against mouse B16 cells allografted in C57Bl/6 mouse assessed as increase in life span at 1.2 mg/kg/day, ip administered on day 5, 9 and 13 measured for 61 days relative to control; format: functional; details: route intraperitoneal
B16 [36] = test: Antitumor activity against mouse B16 cells allografted in C57Bl/6 mouse assessed as increase in life span at 0.6 mg/kg/day, ip administered on day 5, 9 and 13 measured for 61 days relative to control; format: functional; details: route intraperitoneal; how it was run: as §5
B16 [37] = test: Antitumor activity against mouse B16 cells allografted in C57Bl/6 mouse assessed as increase in life span at 0.3 mg/kg/day, ip administered on day 5, 9 and 13 measured for 61 days relative to control; format: functional; details: route intraperitoneal; how it was run: as §5
B16 [38] = test: Antitumor activity against mouse B16 cells allografted in C57Bl/6 mouse assessed as increase in life span at 0.15 mg/kg/day, ip administered on day 5, 9 and 13 measured for 61 days relative to control; format: functional; details: route intraperitoneal; how it was run: as §5
B16 [39] = test: Antitumor activity against mouse B16 cells allografted in C57Bl/6 mouse assessed as mean survival time at 0.9 mg/kg/day, ip administered on day 5, 9 and 13 (reference value: 21.5 days); details: route intraperitoneal

With CC[C@]1(O)C[C@@H]2C[C@](C(=O)OC)(c3cc4c(cc3OC)N(C)[C@H]3[C@@](O)(C(N)=O)[C@H](O)[C@]5(CC)C=CCN6CC[C@]43[C@@H]65)c3[nH]c4ccccc4c3CC[N+]([O-])(C2)C1 the LD50 [1] was greater than 10 mg/kg, the TGI [2] was 25% and the TGI [3] was 25%.

Compound CC[C@]1(O)C[C@H]2CN(CCc3c([nH]c4ccccc34)[C@@](C(=O)OC)(c3cc4c(cc3OC)N(C)[C@H]3[C@@](O)(C(=O)OC)[C@H](O)[C@]5(CC)C=CCN6CC[C@]43[C@@H]65)C2)C1.O=S(=O)(O)O has an ILS at 0.18 mg/kg/day (P388 [4]) of 136%, an ILS at 9 mg/kg/day (P388 [5]) greater than 263% and an ILS at 6 mg/kg/day (P388 [6]) of 200%. It also gave an ILS at 4 mg/kg/day (P388 [7]) of 218%, an ILS at 1.8 mg/kg/day (P388 [8]) of 159% and an ILS at 1.7 mg/kg/day (P388 [9]) of 154%. It also gave an MTD [10] of 0.6 mg/kg/day, an MTD at 24 h [11] of 9 mg/kg/day and a TGI [12] of 50%. For the same compound, the TGI [13] was 50%, the LD50 [1] was 5.8 mg/kg and the inhibition in vivo at 0.2 mg/kg/day [14] was 96%. It also gave an inhibition in vivo at 0.1 mg/kg/day [15] of 41%, an MTD [16] of 0.2 mg/kg/day and an ILS at 0.6 mg/kg/day (P388 [17]) greater than 263%. It also gave an ILS at 0.4 mg/kg/day (P388 [18]) greater than 263%, an ILS at 0.27 mg/kg/day (P388 [19]) of 181% and an MST (B16 [20]) of 45.3 days. It also gave an MST (B16 [21]) of 41.5 days, an MST (B16 [22]) of 51.5 days and an MST (B16 [23]) of 49.3 days. The MST (B16 [24]) was 42.1 days, the ILS at 0.9 mg/kg/day (B16 [25]) was 84% and the ILS at 1.2 mg/kg/day (B16 [26]) was 69%. For the same compound, the ILS at 0.6 mg/kg/day (B16 [27]) was 109%, the ILS at 0.3 mg/kg/day (B16 [28]) was 100% and the ILS at 0.15 mg/kg/day (B16 [29]) was 71%. For the same compound, the MST (B16 [30]) was 45.2 days, the MST (B16 [31]) was 41.1 days and the MST (B16 [32]) was 41.1 days. The MST (B16 [33]) was 33.7 days, the ILS at 0.9 mg/kg/day (B16 [34]) was 126% and the ILS at 1.2 mg/kg/day (B16 [35]) was 110%. It also gave an ILS at 0.6 mg/kg/day (B16 [36]) of 91%, an ILS at 0.3 mg/kg/day (B16 [37]) of 91% and an ILS at 0.15 mg/kg/day (B16 [38]) of 57%. It also gave an MST (B16 [39]) of 48.7 days.
